Screens (PubChem BioAssay)
Sampled rows, rich in hits. Any-hit rate of the full collection: about 1.8%.
NR2E3 ag-1: activates human photoreceptor nuclear receptor NR2E3. 0.12% of 320,000 active. inhibition of corepressor binding, % at 4.78 µM. Q9Y5X4. GST-NR2E3/biotin-RetCOR TR-FRET, 1536-well;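 active = percent inhibition above the cutoff of mean plus 3 SD of all tested compounds, set per screening campaign, cut at about 20% in these data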;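 note: 0% = DMSO wells and 100% = biotin wells as full block of FRET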
Target sequence (Q9Y5X4 whole entry, looked up): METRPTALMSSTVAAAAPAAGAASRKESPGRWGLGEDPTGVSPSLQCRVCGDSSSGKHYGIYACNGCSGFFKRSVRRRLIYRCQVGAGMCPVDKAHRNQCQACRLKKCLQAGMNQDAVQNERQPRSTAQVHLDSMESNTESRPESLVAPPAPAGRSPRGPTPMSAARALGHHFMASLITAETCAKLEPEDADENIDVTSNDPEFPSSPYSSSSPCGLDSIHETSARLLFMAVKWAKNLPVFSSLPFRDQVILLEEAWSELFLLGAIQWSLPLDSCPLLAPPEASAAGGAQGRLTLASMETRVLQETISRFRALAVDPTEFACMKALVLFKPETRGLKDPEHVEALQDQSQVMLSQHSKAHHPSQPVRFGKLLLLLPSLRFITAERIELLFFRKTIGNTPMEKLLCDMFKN
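System: GST-NR2E3 and biotin-RetCOR proteins; probe or stimulus: 7 nM biotin-RetCOR; doses: compound at 4.8 µM, single dose; schedule: Compound–protein incubation for 5 h at 4 °C; detection: time-resolved FRET; read-out: percent inhibition; controls: biotin wells as high control, 0.6% DMSO wells as low control; format: 1536-well plates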
Jurkat NFkB inh: lowers PMA/ionomycin-induced NF-kB signal in Jurkat cells. PMA/ionomycin-induced NF-kB luciferase reporter, luminescence. inhibition, % at 4 µM. AID 435003. 0.53% of 330,000 active; in the data active = inhibition above about 50%
GalR3 antag: blocks the human galanin receptor 3 | HEK293 GalR3-CNG cAMP membrane potential fluorescence; galR3 body fused to GalR1 C-terminus | inhibition, % at 3 µM | 0.44% of 360,000 active;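 active = inhibition above the screen-wide average plus 3 SD, cut at about 13% in these data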;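 note: forskolin and galanin both at EC90 stimulate the cells; cAMP rise reported by CNG channel membrane potential dye signal; 0% = forskolin plus galanin with DMSO and 100% = forskolin alone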
Target sequence (O60755 1-299 limits assumed): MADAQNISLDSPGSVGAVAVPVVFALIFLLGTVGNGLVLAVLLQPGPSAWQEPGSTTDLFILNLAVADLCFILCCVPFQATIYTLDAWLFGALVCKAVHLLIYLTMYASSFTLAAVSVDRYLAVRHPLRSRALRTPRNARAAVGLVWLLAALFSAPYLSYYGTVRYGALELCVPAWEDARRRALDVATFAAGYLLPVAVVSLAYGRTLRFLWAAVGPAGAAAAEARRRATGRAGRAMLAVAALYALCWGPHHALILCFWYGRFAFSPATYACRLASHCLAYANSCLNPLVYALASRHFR
Gli-Sufu antag: antagonists of Gli-Sufu signaling | Sufu-KO-LIGHT fibroblasts, Gli luciferase reporter luminescence | inhibition, % at 5 µM | 0.74% of 340,000 active | AID 588413;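 active = inhibition above about 55%, limit read from the data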;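 note: 0% = DMSO-treated cells and 100% = wells with medium but no cells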
697 NFkB inh: inhibitors of the PMA/ionomycin-induced NF-kB reporter in 697 B cells; 697 B-cell NF-kB luciferase reporter, 16 h; inhibition, % at 4 µM; 0.33% of 330,000 active; AID 435022; in the data active = inhibition above about 35%
NR2E3 ag-2: agonists of human NR2E3 nuclear receptor | 0.35% of 360,000 active | CHO-S Gal4-NCOR/VP16-NR2E3 two-hybrid, luciferase | Q9Y5X4 | inhibition of corepressor binding, % at 3.98 µM | AID 602229;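 active = inhibition above the mean of all tested compounds plus 3 SD, cut at about 70% in these data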;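 note: 0% = DMSO with NR2E3 transfected cells and 100% = cells lacking NR2E3 construct; higher means lower luciferase signal from less NR2E3 corepressor binding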
Gli antag conf: Gli-SUFU antagonism confirmation, single concentration; shares compounds with Gli-Sufu antag; Sufu-KO-LIGHT cells, Gli luciferase reporter, luminescence; inhibition, % at 5 µM; 40% of 2,500 active;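 active = mean inhibition at 5 µM reaching about 45%, limit read from the data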;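 note: plate controls were DMSO-treated cells for no effect and wells lacking cells for full effect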
SufuKO cytotox: cytotoxic in Gli-SUFU antagonist counter-screen | shares compounds with Gli-Sufu antag | Sufu-KO-LIGHT cells cytotoxicity, ATP luminescence | cytotoxicity, % at 5 µM | 32% of 2,500 active | AID 651994;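 active = mean cytotoxicity at 5 µM above about 25%, limit read from the data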;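 note: cells exposed to compound overnight for roughly 16 to 18 hours; plate controls were DMSO wells with cells for no effect and medium without cells for full effect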
Wnt3a cs: Wnt3a reporter inhibition counter-screen; Wnt-LIGHT cells, Wnt3a-driven luciferase reporter, luminescence; inhibition, % at 6.25 µM; shares compounds with Gli-Sufu antag; AID 651995; 20% of 2,500 active;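 active = mean inhibition above about 25%, limit read from the data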
* marks the source's active call; other numbers are inactive results; . = not tested or not shown.

SMILES | NR2E3 ag-1 | Jurkat NFkB inh | GalR3 antag | Gli-Sufu antag | 697 NFkB inh | NR2E3 ag-2 | Gli antag conf | SufuKO cytotox | Wnt3a cs
COc1ccc(C2CC(C(F)(F)F)n3nc(CO)c(Cl)c3N2)cc1OC (stereo not drawn) | 2 | -7 | -4 | 92* | -23 | 5 | 16 | 16 | 6
CCN1CCN(C(=O)NCc2ccccc2)CC1 | 2 | 5 | 5 | 20 | -2 | -5 | . | . | .
O=C(N/N=C/c1cccs1)C1COc2ccccc2O1 (stereo not drawn) | -2 | -5 | -2 | -6 | -62 | -28 | . | . | .
CCOC(=O)C1(CCc2ccccc2)CCN(Cc2cc(OC)c(OC)cc2OC)CC1 | 3 | 29 | -9 | 60* | -13 | 6 | 18 | 15 | -43
CC(=O)Nc1ccc(NC(=O)c2cc([N+](=O)[O-])cc([N+](=O)[O-])c2)cc1 | 4 | -1 | -4 | 3 | 0 | 10 | . | . | .
CCN1CCN(c2oc(-c3ccccc3C)nc2S(=O)(=O)c2ccccc2)CC1 | . | -27 | -7 | 52 | -40 | 25 | 22 | 2 | -24
CCCCS(=O)(=O)N1CCCc2nc(C)c(C)cc21 | . | . | -5 | . | . | . | . | . | .
CN(c1ccc(NC(=O)Cc2c[nH]c3ccccc23)cc1)c1ccccn1 | . | . | 0 | . | . | . | . | . | .
Cc1cc(C)nc(-n2nc(C)c(Br)c2Nc2ccc(Br)cc2)n1 | -4 | -5 | -7 | 4 | 5 | 4 | . | . | .
CCOC(=O)C1CCN(C2=C(NS(=O)(=O)c3ccc(Br)cc3)C(=O)c3ccccc3C2=O)CC1 | 1 | -4 | -5 | 55 | -13 | -47 | 20 | 15 | 17
O=C1N[C@@H](Cc2ccccc2)COC(=O)[C@H](Cc2ccc(F)cc2)C/C=C\C[C@H]1CC(=O)N(CCO)Cc1ccccc1 | . | 5 | -5 | 3 | 1 | -23 | . | . | .
O=c1c2ccccc2cnn1CCOc1ccccc1 | -4 | -28 | -12 | 59* | -163 | -92 | 38 | 18 | 95*
C=C(C)CSc1nc2sc3c(c2c(=O)n1C1CCCCC1)CCN(C)C3 | -1 | -2 | -2 | 58* | -36 | 8 | 47* | 25* | -7
COc1ccc(NC(=O)C2CCN(S(=O)(=O)c3ccc(N4CCCC4=O)cc3)CC2)c(OC)c1 | -1 | 0 | -7 | 39 | 10 | 11 | . | . | .
Cc1ccccc1C1NC(c2ccccc2C)C([N+](=O)[O-])C(C)(C)C1[N+](=O)[O-] (stereo not drawn) | 0 | 10 | -3 | 54 | -9 | -1 | 17 | 11 | -16
CCc1nnc(NC(=O)c2nc(S(=O)(=O)Cc3ccccc3)ncc2Cl)s1 | 7 | 6 | -8 | 22 | -78 | 31 | . | . | .
COc1ccc(N2CCN(C(=O)c3ccc(Cn4nc(C)c([N+](=O)[O-])c4C)o3)CC2)cc1 | . | 0 | 0 | 90* | -8 | 10 | 11 | 27* | -41
COc1ccc(NC(=O)COCC(=O)Nc2ccc(C)cc2)cc1 | 3 | 7 | -3 | 54 | 5 | 13 | 21 | 13 | -2
CCNC(=O)/C(C#N)=C/c1c(N(Cc2ccccc2)Cc2ccccc2)nc2ccccn2c1=O | 2 | 2 | 7 | 88* | 6 | 3 | 27 | -1 | -26
CC(OC(=O)/C(C#N)=C/c1ccc(N(C)C)cc1)C(=O)N(C)c1ccccc1 (stereo not drawn) | 1 | 1 | -6 | -7 | 0 | 9 | . | . | .
CN1CCN(c2ccccc2/C=N/NC(=O)c2cccnc2)CC1 | 0 | -27 | -4 | 66* | -31 | -3 | 26 | 9 | 4
ON=C1c2ccccc2-c2ccc(Br)cc21 | . | . | -5 | 0 | . | -38 | . | . | .
CCOC(=O)C1CSCCS(=O)(=O)N1Cc1ccc(C)cc1 (stereo not drawn) | . | . | -5 | . | . | . | . | . | .
Cc1ccc(C2N(c3ccccc3)C(=S)N3CCCN23)cc1 (stereo not drawn) | -2 | 2 | -2 | 99* | -11 | -1 | 14 | 9 | 2
Cc1ccc(-c2cc(-c3ccccc3Cl)[nH]n2)c(O)c1 | 1 | -143 | -2 | -68 | -163 | -178 | . | . | .
SMILES | NR2E3 ag-1 | Jurkat NFkB inh | GalR3 antag | Gli-Sufu antag | 697 NFkB inh | NR2E3 ag-2 | Gli antag conf | SufuKO cytotox | Wnt3a cs
O=S(=O)(NCCc1ccccc1)c1ccc(F)cc1 | -4 | 4 | -6 | 52 | -1 | 1 | 36 | 25 | -13
O=C(Nc1ccc(OC(F)F)c(Cl)c1)Nc1ccc2c(c1)OCO2 | 1 | -20 | -5 | -5 | -53 | -10 | . | . | .
Brc1ccc(-c2csc(N3CCCCCC3)n2)cc1 | 0 | -21 | -3 | 51 | 19 | -14 | 59* | 1 | 27*
O=C(NC1CCCCC1)c1cc(S(=O)(=O)N2CCCCC2)ccc1N1CCOCC1 | 4 | 8 | 0 | 1 | 15 | -19 | . | . | .
Nc1[nH]c(C(=O)c2ccccc2)c(-c2ccc(Cl)cc2)c1C(=O)c1c[nH]c2ccc(F)cc12 | . | . | -5 | . | . | . | . | . | .
Cc1ccc(C[n+]2cc(-c3ccc(Cl)cc3)n3c2CCC3)cc1 | -2 | 8 | -2 | 77* | -22 | -8 | 79* | 32* | 19
Cc1onc(-c2c(F)cccc2Cl)c1C(=O)Nc1ccc(Cl)c(S(=O)(=O)N(C)C)c1 | 3 | -6 | -7 | 58* | -4 | -11 | 16 | 13 | -21
CC1=NN(C(N)=S)C(=O)C1N=Nc1ccc(O)cc1 (stereo not drawn) | . | 14 | 1 | 57* | -20 | -20 | 39 | 11 | -63
O=[N+]([O-])c1ccc(N/N=C/c2cccc(O)c2)cc1 | 0 | -84 | -13 | -13 | -46 | -103 | . | . | .
O=C(N/N=C\c1c(O)ccc2ccccc12)c1ccc(Cn2cccn2)o1 | -2 | 40 | -3 | 58* | 9 | -27 | 69* | 26* | 59*
CC(=O)c1ccc(OCc2cc(C(=O)N3CC[C@@H]4CCCC[C@H]4C3)no2)cc1 | 1 | -123 | -4 | -56 | -194 | -80 | . | . | .
CSc1cccc(N2CC(C(=O)NCCC3=CCCCC3)CC2=O)c1 (stereo not drawn) | 2 | 9 | -2 | -6 | 9 | -45 | . | . | .
Nc1nonc1-n1nnc(C(=O)N/N=C/c2ccncc2)c1CSc1ccccc1 | 0 | 3 | -2 | 62* | -31 | 24 | 27 | 20 | 2
COC(=O)[C@@H]1CC[C@H](C)[C@@H](c2ccc(C)cc2)N1C(=O)c1ccc(/C=N/OC[C@@H](O)[C@H]2O[C@@H]3OC(C)(C)O[C@@H]3[C@H]2O)cc1 | . | 18 | . | . | 14 | . | . | . | .
